Measured values taken from ChEMBL document CHEMBL4350999, “Enhanced tumor retention of NTSR1-targeted agents by employing a hydrophilic cysteine cathepsin inhibitor” (Eur J Med Chem, 2019).

Experiments:
[1] = Drug excretion in SCID mouse xenografted with human HT-29 cells at 0.37 MBq/mouse, iv measured at 4 hrs using 177Lu labelled compound by gamma counter analysis; type: ADME, organism-based; details: in vivo
Outline: (§1)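 Female SCID mice bearing s.c. flank HT-29 xenografts (5 × 10^6 cells in Matrigel, ~80 mm3). Given 10 μCi (0.37 MBq) 177Lu conjugate i.v. by tail vein; groups sacrificed at 4, 24, 72 h. Tissues weighed and gamma-counted as %ID/g, excretion as %ID; n = 5, mean ± SD. Blocking arms: colchicine 1 mg/kg i.p. beforehand, or D-lysine 40 mg/kg co-injected.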

[2] = Drug uptake in blood of SCID mouse xenografted with human HT-29 cells at 0.37 MBq/mouse, iv measured at 4 hrs using 177Lu labelled compound by gamma counter analysis; type: ADME, organism-based; details: in vivo; outline: as §1
[3] = Drug uptake in heart of SCID mouse xenografted with human HT-29 cells at 0.37 MBq/mouse, iv measured at 4 hrs using 177Lu labelled compound by gamma counter analysis; type: ADME, organism-based; details: in vivo
Outline: (§2)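 Female SCID mice (5 weeks) bore s.c. flank xenografts of HT-29 cells (5 × 10^6 in Matrigel), used at about 80 mm3 (two weeks) and randomized. Each mouse received 10 μCi (0.37 MBq) of HPLC-purified 177Lu-conjugate via tail vein. Tissues were excised, weighed and gamma-counted, expressed as %ID/g; mean ± SD, n = 5.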

[4] = Drug uptake in liver of SCID mouse xenografted with human HT-29 cells at 0.37 MBq/mouse, iv measured at 4 hrs using 177Lu labelled compound by gamma counter analysis; type: ADME, organism-based; details: in vivo; outline: as §2
[5] = Drug uptake in spleen of SCID mouse xenografted with human HT-29 cells at 0.37 MBq/mouse, iv measured at 4 hrs using 177Lu labelled compound by gamma counter analysis; type: ADME, organism-based; details: in vivo
Outline: (§3)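 Female SCID mice (5 weeks old) received s.c. flank HT-29 cells (5 × 10^6 in Matrigel). At ~80 mm3, two weeks later, mice were randomized and given 10 μCi (0.37 MBq) of purified 177Lu conjugate i.v. by tail vein. Mice were killed at 4, 24 or 72 h. Tissues were weighed and gamma counted as %ID/g, mean ± SD, n = 5. Tumor-to-tissue ratios were calculated.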

[6] = Drug uptake in large intestine of SCID mouse xenografted with human HT-29 cells at 0.37 MBq/mouse, iv measured at 4 hrs using 177Lu labelled compound by gamma counter analysis; type: ADME, organism-based; details: in vivo; outline: as §2
[7] = Drug uptake in bone of SCID mouse xenografted with human HT-29 cells at 0.37 MBq/mouse, iv measured at 4 hrs using 177Lu labelled compound by gamma counter analysis; type: ADME, organism-based, Bone element; details: in vivo; outline: as §2
[8] = Drug uptake in heart of SCID mouse xenografted with human HT-29 cells at 0.37 MBq/mouse, iv measured at 24 hrs using 177Lu labelled compound by gamma counter analysis; type: ADME, organism-based; details: in vivo; outline: as §2
[9] = Drug uptake in brain of SCID mouse xenografted with human HT-29 cells at 0.37 MBq/mouse, iv measured at 4 hrs using 177Lu labelled compound by gamma counter analysis; type: ADME, organism-based; details: in vivo; outline: as §2
[10] = Drug uptake in lung of SCID mouse xenografted with human HT-29 cells at 0.37 MBq/mouse, iv measured at 24 hrs using 177Lu labelled compound by gamma counter analysis; type: ADME, organism-based; details: in vivo; outline: as §2
[11] = Drug uptake in blood of SCID mouse xenografted with human HT-29 cells at 0.37 MBq/mouse, iv measured at 24 hrs using 177Lu labelled compound by gamma counter analysis; type: ADME, organism-based; details: in vivo; outline: as §1
[12] = Drug uptake in SCID mouse xenografted with human HT-29 cells assessed as tumour retention level at 0.37 MBq/mouse, iv measured at 4 hrs using 177Lu labelled compound by gamma counter analysis; type: ADME, organism-based; details: in vivo; outline: as §1
[13] = Drug uptake in spleen of SCID mouse xenografted with human HT-29 cells at 0.37 MBq/mouse, iv measured at 24 hrs using 177Lu labelled compound by gamma counter analysis; type: ADME, organism-based; details: in vivo; outline: as §3
[14] = Drug uptake in small intestine of SCID mouse xenografted with human HT-29 cells at 0.37 MBq/mouse, iv measured at 24 hrs using 177Lu labelled compound by gamma counter analysis; type: ADME, organism-based; details: in vivo; outline: as §2
[15] = Drug uptake in large intestine of SCID mouse xenografted with human HT-29 cells at 0.37 MBq/mouse, iv measured at 24 hrs using 177Lu labelled compound by gamma counter analysis; type: ADME, organism-based; details: in vivo; outline: as §2
[16] = Drug uptake in kidney of SCID mouse xenografted with human HT-29 cells at 0.37 MBq/mouse, iv measured at 24 hrs using 177Lu labelled compound by gamma counter analysis; type: ADME, organism-based; details: in vivo; outline: as §2
[17] = Drug uptake in muscle of SCID mouse xenografted with human HT-29 cells at 0.37 MBq/mouse, iv measured at 24 hrs using 177Lu labelled compound by gamma counter analysis; type: ADME, organism-based, Muscle tissue; details: in vivo; outline: as §2
[18] = Drug uptake in bone of SCID mouse xenografted with human HT-29 cells at 0.37 MBq/mouse, iv measured at 24 hrs using 177Lu labelled compound by gamma counter analysis; type: ADME, organism-based, Bone element; details: in vivo; outline: as §1
[19] = Drug uptake in liver of SCID mouse xenografted with human HT-29 cells at 0.37 MBq/mouse, iv measured at 72 hrs using 177Lu labelled compound by gamma counter analysis; type: ADME, organism-based; details: in vivo; outline: as §2
[20] = Drug uptake in pancreas of SCID mouse xenografted with human HT-29 cells at 0.37 MBq/mouse, iv measured at 72 hrs using 177Lu labelled compound by gamma counter analysis; type: ADME, organism-based; details: in vivo; outline: as §2
[21] = Drug uptake in stomach of SCID mouse xenografted with human HT-29 cells at 0.37 MBq/mouse, iv measured at 72 hrs using 177Lu labelled compound by gamma counter analysis; type: ADME, organism-based; details: in vivo; outline: as §3
[22] = Drug uptake in small intestine of SCID mouse xenografted with human HT-29 cells at 0.37 MBq/mouse, iv measured at 72 hrs using 177Lu labelled compound by gamma counter analysis; type: ADME, organism-based; details: in vivo; outline: as §2
[23] = Drug uptake in large intestine of SCID mouse xenografted with human HT-29 cells at 0.37 MBq/mouse, iv measured at 72 hrs using 177Lu labelled compound by gamma counter analysis; type: ADME, organism-based; details: in vivo; outline: as §2
[24] = Drug uptake in kidney of SCID mouse xenografted with human HT-29 cells at 0.37 MBq/mouse, iv measured at 72 hrs using 177Lu labelled compound by gamma counter analysis; type: ADME, organism-based; details: in vivo; outline: as §2
[25] = Drug uptake in brain of SCID mouse xenografted with human HT-29 cells at 0.37 MBq/mouse, iv measured at 72 hrs using 177Lu labelled compound by gamma counter analysis; type: ADME, organism-based; details: in vivo; outline: as §2
[26] = Drug uptake in SCID mouse xenografted with human HT-29 cells assessed as tumour retention level at 0.37 MBq/mouse, iv measured at 72 hrs using 177Lu labelled compound by gamma counter analysis; type: ADME, organism-based; details: in vivo; outline: as §1
[27] = Drug uptake in membrane of human HT-29 cells measured after 240 mins using 177Lu labelled compound by gamma counter method relative to control; type: ADME, cell-based; details: ht-29, 4 h
Outline: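 HT-29 cells (~1 × 10^6 in 1 mL medium) were incubated with 177Lu-conjugate (100,000 cpm) at 37 °C and sampled at 15–240 min. After medium washes, surface-bound activity was stripped with pH 2.8 glycine-HCl/NaCl buffer, and the internalized fraction was taken from the 1% SDS lysate. Fractions were gamma-counted as % of total added activity; mean ± SD, n = 3.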

For Cc1cc(C)c(C(=O)OCC(=O)[C@H](CCCCNC(=O)CNC(=O)[C@@H](CO)NC(=O)[C@@H](CO)NC(=O)[C@@H](CO)NC(=O)Cn2cc(C[C@H](NC(=O)CN3CCN(CC(=O)O)CCN(CC(=O)O)CCN(CC(=O)O)CC3)C(=O)N[C@H](CO)C(=O)N[C@H](CO)C(=O)N[C@H](CO)C(=O)N[C@@H](CCCCN)C(=O)N3CCC[C@H]3C(=O)N(C)[C@@H](CCCNC(=N)N)C(=O)N[C@@H](CCCNC(=N)N)C(=O)N3CCC[C@H]3C(=O)N[C@@H](Cc3c(C)cc(O)cc3C)C(=O)N[C@H](C(=O)N[C@@H](CC(C)C)C(=O)O)C(C)(C)C)nn2)NC(=O)[C@H](Cc2ccccc2)NC(=O)OCc2ccccc2)c(C)c1, the Drug excretion [1] was 16.6 %ID, the Drug uptake [2] was 1.22 % ID/g and the Drug uptake [3] was 1.4 % ID/g. It also gave a Drug uptake [4] of 38.6 % ID/g, a Drug uptake [5] of 16.1 % ID/g and a Drug uptake [6] of 2.9 % ID/g. For the same molecule, the Drug uptake [7] was 1.6 % ID/g, the Drug uptake [8] was 0.9 % ID/g and the Drug uptake [9] was 0.09 % ID/g. It also gave a Drug uptake [10] of 6 % ID/g, a Drug uptake [11] of 0.17 % ID/g and a Drug uptake [12] of 7.8 % ID/g. It also gave a Drug uptake [13] of 17 % ID/g, a Drug uptake [14] of 5.5 % ID/g and a Drug uptake [15] of 2.1 % ID/g. It also gave a Drug uptake [16] of 62 % ID/g, a Drug uptake [17] of 0.35 % ID/g and a Drug uptake [18] of 1.5 % ID/g. It also gave a Drug uptake [19] of 11 % ID/g, a Drug uptake [20] of 0.6 % ID/g and a Drug uptake [21] of 0.8 % ID/g. It also gave a Drug uptake [22] of 4.3 % ID/g, a Drug uptake [23] of 1.6 % ID/g and a Drug uptake [24] of 45 % ID/g. It also gave a Drug uptake [25] of 0.02 % ID/g, a Drug uptake [26] of 6.3 % ID/g and a Drug uptake [27] of 2%.
